Laboratory results reported in the M2OR odorant receptor database.

How the values were obtained:
[1] = molecular target: T1, OR5K1 (Homo sapiens) (UniProt Q8NHB7); conditions: stereoisomer not certain
T1 sequence (whole entry): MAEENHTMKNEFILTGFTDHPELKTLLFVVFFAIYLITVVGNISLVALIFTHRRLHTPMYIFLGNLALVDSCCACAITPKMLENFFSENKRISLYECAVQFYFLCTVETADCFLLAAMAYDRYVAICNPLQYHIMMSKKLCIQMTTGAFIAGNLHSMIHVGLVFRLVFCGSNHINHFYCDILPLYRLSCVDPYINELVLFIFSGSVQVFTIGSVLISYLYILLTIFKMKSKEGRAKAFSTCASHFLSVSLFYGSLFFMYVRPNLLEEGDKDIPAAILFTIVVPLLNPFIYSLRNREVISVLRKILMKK
How it was run: (§1)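 Each entry records the cell line, G-protein, co-transfected protein and tags used. Methods varied with the source, often transient luciferase assays in mammalian cell lines. A receptor–molecule pair is called responsive (active) if the original authors judged its signal statistically different from baseline and non-responsive (inactive) otherwise.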

[2] = molecular target: T2, OR5M3 (Homo sapiens) (UniProt Q8NGP4); conditions: stereoisomer not certain
T2 sequence (whole entry): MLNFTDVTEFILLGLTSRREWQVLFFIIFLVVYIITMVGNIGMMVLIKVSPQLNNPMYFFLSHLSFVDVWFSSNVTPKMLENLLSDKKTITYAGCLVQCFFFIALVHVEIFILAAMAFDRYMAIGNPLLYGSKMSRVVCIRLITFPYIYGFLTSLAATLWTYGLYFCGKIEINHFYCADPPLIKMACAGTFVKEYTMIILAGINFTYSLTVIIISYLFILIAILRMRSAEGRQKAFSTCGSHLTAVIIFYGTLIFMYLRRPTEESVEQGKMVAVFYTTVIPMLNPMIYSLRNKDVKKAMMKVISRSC
How it was run: as §1

CCC=CCCOC(C)=O
odorant receptor agonist call [1]: inactive
odorant receptor agonist call [2]: inactive

COCCC(C)(C)S
odorant receptor agonist call [1]: inactive
odorant receptor agonist call [2]: inactive

CCCC(O)CC(=O)OCC (centres undefined)
odorant receptor agonist call [1]: inactive
odorant receptor agonist call [2]: inactive

CCC(=O)C(C)S (centres undefined)
odorant receptor agonist call [1]: inactive
odorant receptor agonist call [2]: inactive

CSCCC=O
odorant receptor agonist call [1]: inactive
odorant receptor agonist call [2]: inactive

CCCCCCCCCC(=O)OCC
odorant receptor agonist call [1]: inactive
odorant receptor agonist call [2]: inactive

CSCSC
odorant receptor agonist call [1]: inactive
odorant receptor agonist call [2]: inactive

CCCCCCO
odorant receptor agonist call [1]: inactive
odorant receptor agonist call [2]: inactive

CCC(S)C(C)=O (centres undefined)
odorant receptor agonist call [1]: inactive
odorant receptor agonist call [2]: inactive

Cc1occc(=O)c1O
odorant receptor agonist call [1]: inactive
odorant receptor agonist call [2]: inactive

CCCCCCCC1CCCC(=O)O1 (centres undefined)
odorant receptor agonist call [1]: inactive
odorant receptor agonist call [2]: inactive

C=C1CCC2CC1C2(C)C (centres undefined)
odorant receptor agonist call [1]: inactive
odorant receptor agonist call [2]: inactive

CCc1cccc(O)c1
odorant receptor agonist call [1]: inactive
odorant receptor agonist call [2]: inactive

CC1=CCC(C(C)(C)S)CC1 (centres undefined)
odorant receptor agonist call [1]: inactive
odorant receptor agonist call [2]: inactive

CCC(=O)C1=NCCC1
odorant receptor agonist call [1]: inactive
odorant receptor agonist call [2]: inactive

CCOC(=O)C1CCCCC1
odorant receptor agonist call [1]: inactive
odorant receptor agonist call [2]: inactive

CCC=O
odorant receptor agonist call [1]: inactive
odorant receptor agonist call [2]: inactive

Cc1cccc(O)c1
odorant receptor agonist call [1]: inactive
odorant receptor agonist call [2]: inactive

CC=CC(=O)C(C)CC (centres undefined)
odorant receptor agonist call [1]: inactive
odorant receptor agonist call [2]: inactive

CCCCC=CC=CC=O
odorant receptor agonist call [1]: inactive
odorant receptor agonist call [2]: inactive

CCOC(C)=O
odorant receptor agonist call [1]: inactive
odorant receptor agonist call [2]: inactive

CCCC1CCCC(=O)O1 (centres undefined)
odorant receptor agonist call [1]: inactive
odorant receptor agonist call [2]: inactive

CCCCC(=O)OCC
odorant receptor agonist call [1]: inactive
odorant receptor agonist call [2]: inactive

CSC
odorant receptor agonist call [1]: inactive
odorant receptor agonist call [2]: inactive

CCCCCCCCCO
odorant receptor agonist call [2]: inactive

CCCCCCCCC1CCC(=O)O1 (centres undefined)
odorant receptor agonist call [1]: inactive
odorant receptor agonist call [2]: inactive

CC1(C)OC=CC1=O
odorant receptor agonist call [2]: inactive

CC(C)CCCCCCCCCCC=O
odorant receptor agonist call [1]: inactive
odorant receptor agonist call [2]: inactive

C=Cc1ccc(O)c(OC)c1
odorant receptor agonist call [1]: inactive
odorant receptor agonist call [2]: inactive

CC1=CC(=O)C(C)O1 (centres undefined)
odorant receptor agonist call [2]: inactive

CC(=O)OCC=Cc1ccccc1
odorant receptor agonist call [1]: inactive
odorant receptor agonist call [2]: inactive

CC(=O)C=CC1=C(C)CCCC1(C)C
odorant receptor agonist call [1]: inactive
odorant receptor agonist call [2]: inactive

CCC(C)CO (centres undefined)
odorant receptor agonist call [1]: inactive
odorant receptor agonist call [2]: inactive

CCCCC1OC(=O)CC1C (centres undefined)
odorant receptor agonist call [1]: inactive
odorant receptor agonist call [2]: inactive

CC(=O)OCCc1ccccc1
odorant receptor agonist call [1]: inactive
odorant receptor agonist call [2]: inactive

CCCCCCOC(C)=O
odorant receptor agonist call [1]: inactive
odorant receptor agonist call [2]: inactive

CC(C)CC=O
odorant receptor agonist call [1]: inactive
odorant receptor agonist call [2]: inactive

Cc1c[nH]c2ccccc12
odorant receptor agonist call [1]: inactive
odorant receptor agonist call [2]: inactive

C=CCSC
odorant receptor agonist call [1]: inactive
odorant receptor agonist call [2]: inactive

CCCCCC=CCCC=O
odorant receptor agonist call [1]: inactive
odorant receptor agonist call [2]: inactive

CC(C)=CC1CC(C)CCO1 (centres undefined)
odorant receptor agonist call [1]: inactive
odorant receptor agonist call [2]: inactive

O=c1ccc2ccccc2o1
odorant receptor agonist call [1]: inactive
odorant receptor agonist call [2]: inactive

C=CC(=O)CCCCC
odorant receptor agonist call [1]: inactive
odorant receptor agonist call [2]: inactive

CCCCCC(C)O (centres undefined)
odorant receptor agonist call [1]: inactive
odorant receptor agonist call [2]: inactive

CC(C)c1ccc(C=O)cc1
odorant receptor agonist call [1]: inactive
odorant receptor agonist call [2]: inactive

CCCCCC=CC=O
odorant receptor agonist call [1]: inactive
odorant receptor agonist call [2]: inactive

CC1=CCC2CC1C2(C)C (centres undefined)
odorant receptor agonist call [1]: inactive
odorant receptor agonist call [2]: inactive

CCCCC(CC)CCC(=O)O (centres undefined)
odorant receptor agonist call [1]: inactive
odorant receptor agonist call [2]: inactive

CC(=O)O
odorant receptor agonist call [1]: inactive
odorant receptor agonist call [2]: inactive

CC1=CCOC1=O
odorant receptor agonist call [2]: inactive

CSSc1ccoc1C
odorant receptor agonist call [1]: inactive
odorant receptor agonist call [2]: inactive

COC(=O)C=Cc1ccccc1
odorant receptor agonist call [2]: inactive
